According to ChEMBL document CHEMBL1799922, “Synthesis and antimycobacterial activity of prodrugs of indeno[2,1-c]quinoline derivatives” (Eur J Med Chem, 2011):
In brackets after ≈: the same amount, converted by molar mass.

Tests used:
[1] = Cytotoxicity against human U937 cells assessed as cell viability at 1.25 ug/ml after 72 hrs by MTT assay; format: cell-based, U-937; details: read-out: Activity
How it was run: (§1)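 U937 human monocytic cells plated at 1 × 10^5 cells/mL and allowed to adhere for 1 h at 37 °C in 5% CO2. Non-adherent cells were washed off with RPMI 1640. Adherent cells were exposed to compound in triplicate, with medium alone as the live control and 3% Tween 20 as the dead control. MTT (5 mg/mL in PBS) was then added for 3 h at 37 °C. Formazan was dissolved in 0.4 M HCl/isopropanol and absorbance read at 600 nm. Results are expressed as % cell viability.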

[2] = Half life in human blood serum by LC-MS analysis; format: ADME, cell-free, Plasma
How it was run: (§2)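 Enzymatic hydrolysis: 1 mg prodrug dissolved in 1 mL ethanol, then 200 µL preheated human blood serum diluted to 80% with 0.16 M phosphate buffer (pH 7.4) was added. Samples were kept at 37 °C (24 h) and centrifuged 10 min at 10,000 rpm. Remaining prodrug in the supernatant was monitored by TLC and LC-MS. t1/2 is the time to 50% hydrolysis.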

[3] = system: Mycobacterium tuberculosis; experiment: Antimicrobial activity against Mycobacterium tuberculosis H37Rv ATCC 27294 after 16 to 24 hrs by microplate alamar blue assay; format: functional
How it was run: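 M. tuberculosis H37Rv inoculum 2×10^5 cfu/mL (100 µL) added to twofold dilutions in Middlebrook 7H12 medium; final test range 128 µM to 0.5 µM from 12.8 mM DMSO stocks. Incubated 37 °C; day 7 Tween 80 plus Alamar Blue added, further 16-24 h at 37 °C. Fluorescence ex 530/em 590 nm; MIC = lowest concentration giving >90% fluorescence reduction versus replicate bacteria-only controls. Rifampin, isoniazid controls.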

[4] = Stability of the compound in 10% aqueous ammonia buffer at pH 8 assessed as hydrolysis to 2-bromo-6-(1H-imidazol-1-yl)-7H-indeno[2,1-c]quinolin-7-one oxime at 1 mg at 37 degC by LC-MS analysis; format: physicochemical; parameters: scale not given: the % may be the effect or the level left
How it was run: (§3)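 Chemical hydrolysis: 1 mg prodrug dissolved in 1 mL of 10% aqueous ammonia in methanol (pH 8) and held in a thermostatted water bath at 37 °C, up to 24 h. Conversion to the parent oxime was followed by TLC and LC-MS. t1/2 is the time to 50% hydrolysis.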

[5] = Half life in 10% aqueous ammonia buffer at pH 8 assessed as hydrolysis to 2-bromo-6-(1H-imidazol-1-yl)-7H-indeno[2,1-c]quinolin-7-one oxime at 37 degC by LC-MS analysis; format: physicochemical; how it was run: as §3
[6] = Octanol-water partition coefficient, log P of the compound at pH 7.4 at room temperature by UV spectrophotometric analysis; format: physicochemical
How it was run: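 Shake-flask method at room temperature: 1-octanol and phosphate buffer (pH 7.4) were pre-saturated by shaking for 24 h. Compound at 10^-4 M in equal volumes of both phases was shaken vigorously for 1 h, left to stand 15 min, then centrifuged 10 min at 10,000 rpm. UV absorbance of each phase was read at 280 nm against blanks, and P was taken as the octanol/water absorbance ratio.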

Serum = experiment: Stability of the compound in 80% human blood serum assessed as hydrolysis to 2-bromo-6-(1H-imidazol-1-yl)-7H-indeno[2,1-c]quinolin-7-one oxime at 1 mg after 24 hrs at 37 degC by LC-MS analysis; format: ADME, cell-free; parameters: scale not given: the % may be the effect or the level left; how it was run: as §2
[7] = Cytotoxicity against human U937 cells assessed as cell viability at 10 ug/ml after 72 hrs by MTT assay; format: cell-based, U-937; details: read-out: Activity; how it was run: as §1
[8] = Selectivity index, ratio CC50 for human U937 cells to MIC for Mycobacterium tuberculosis H37Rv ATCC 27294; format: functional, U-937
[9] = Cytotoxicity against human U937 cells assessed as cell viability at 5 ug/ml after 72 hrs by MTT assay; format: cell-based, U-937; details: read-out: Activity; how it was run: as §1
[10] = Cytotoxicity against human U937 cells assessed as cell viability at 20 ug/ml after 72 hrs by MTT assay; format: cell-based, U-937; details: read-out: Activity; how it was run: as §1

| SMILES | viability at 72 h, 1.25 ug/ml [1] [%] | half-life [2] [h] | MIC [3] [µg/mL] | Activity [4] [%] | half-life [5] [h] | logD [6] | Activity (Serum) | viability at 72 h, 10 ug/ml [7] [%] | Selectivity Index [8] | viability at 72 h, 5 ug/ml [9] [%] | viability at 72 h, 20 ug/ml [10] [%] |
| --- | --- | --- | --- | --- | --- | --- | --- | --- | --- | --- | --- |
| CCCCCCCCCC(=O)O/N=C1\c2ccccc2-c2c1c(-n1ccnc1)nc1ccc(Br)cc21 | 100 | 144 | 3 (≈ 5.5 µM) | 90 | 24 | 1.4 | 90% | 81 | – | – | – |
| CCCCCCC(=O)O/N=C1\c2ccccc2-c2c1c(-n1ccnc1)nc1ccc(Br)cc21 | 85 | 192 | 0.36 (≈ 0.715 µM) | 95 | 48 | 1.5 | 85% | 67 | >111 | 80 | 60 |
| CC(C)(C)OC(=O)N[C@H](C(=O)O/N=C1\c2ccccc2-c2c1c(N1CCN(c3ccccn3)CC1)nc1ccc(Br)cc21)C(C)(C)C | 92 | – | 1.52 (≈ 2.17 µM) | 95 | 48 | 1.5 | 11% | 87 | >26 | 86 | 82 |
| CC(C)(C)OC(=O)NC(Cc1ccccc1)C(=O)O/N=C1\c2ccccc2-c2c1c(N1CCN(c3ccccn3)CC1)nc1ccc(Br)cc21 (stereo not given) | 87 | 432 | 3.47 (≈ 4.73 µM) | 98 | 72 | 1.2 | 70% | 71 | >12 | 87 | 73 |
| CCCCCCCCC(=O)OC1(C)c2ccccc2-c2c1c(-n1ccnc1)nc1ccc(Br)cc21 (stereo not given) | 86 | – | 1.56 (≈ 2.93 µM) | 90 | 288 | 1.6 | Not Active | 71 | 11.4 | 75 | 50 |
| CC1(OC(=O)CC(F)(F)F)c2ccccc2-c2c1c(-n1ccnc1)nc1ccc(Br)cc21 (stereo not given) | 92 | 480 | 0.5 (≈ 0.995 µM) | 96 | 24 | 1.8 | – | 62 | 22.4 | 80 | 26 |
| CC(C)(C)OC(=O)N1CCC[C@H]1C(=O)O/N=C1\c2ccccc2-c2c1c(N1CCN(c3ccccn3)CC1)nc1ccc(Br)cc21 | 86 | – | 1.53 (≈ 2.24 µM) | 95 | 24 | 2.3 | 13% | 61 | >26 | 75 | 69 |
| CCCCC(=O)OC1(C)c2ccccc2-c2c1c(-n1ccnc1)nc1ccc(Br)cc21 (stereo not given) | 91 | – | 1.53 (≈ 3.21 µM) | 90 | 288 | 1.7 | Not Active | 48 | 5.6 | 75 | 4 |
| CC(C)(C)OC(=O)NCC(=O)OC1(C)c2ccccc2-c2c1c(-n1ccnc1)nc1ccc(Br)cc21 (stereo not given) | 90 | – | 2.03 (≈ 3.69 µM) | 97 | 24 | 1.8 | Not Active | 62 | 6 | 83 | 28 |
| CCCCCC(=O)OC1(C)c2ccccc2-c2c1c(-n1ccnc1)nc1ccc(Br)cc21 (stereo not given) | 85 | – | 1.6 (≈ 3.26 µM) | 90 | 288 | 1.4 | Not Active | 54 | 6.1 | 77 | 15 |
